pEC50, pIC50, pKi: −log10 of the molar value.
Experiments:
[1] = molecular target: T1, Metabotropic glutamate receptor 3 (Homo sapiens, UniProt Q14832); assay: Ability to displace [3H]LY-341,495 from recombinant human Metabotropic glutamate receptor 3 expressed in RGT cells.; format: cell-based
[2] = molecular target: T2, Metabotropic glutamate receptor 2 (Homo sapiens, UniProt Q14416); assay: Ability to displace [3H]LY-341,495 from recombinant human Metabotropic glutamate receptor 2 subtypes expressed in RGT cells.; format: cell-based
[3] = Ability to displace [3H]LY-341,495 binding to Group II Metabotropic glutamate receptor from rat forebrain
Summary of the method: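 Rat forebrain homogenates; displacement of the group II-selective radioligand [3H]LY341495. Where an IC50 below 100 µM could be determined, runs were in triplicate. Values are given as mean IC50 ± standard error.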

[4] = molecular target: Metabotropic glutamate receptor 4 (Homo sapiens, UniProt Q14833); assay: Inhibition of forskolin stimulated cAMP production in RGT cells expressing recombinant human mGluR4a; format: functional, cell-based
Summary of the method: (§1)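 AV12-664 (RGT) cells co-expressing the GLAST glutamate transporter and one recombinant human mGlu receptor (mGlu1a, mGlu4a, mGlu5a, mGlu6, mGlu7a or mGlu8). Second-messenger response measured; agonist and antagonist modes tested, typically up to 10 000–100 000 nM. EC50 and Emax reported.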

[5] = molecular target: T3, Glutamate receptor ionotropic, AMPA (Rattus norvegicus, UniProt P19490+P19491+P19492+P19493); assay: Binding affinity against Ionotropic glutamate receptor AMPA using [3H]AMPA as radioligand.; format: protein-complex assay
Summary of the method: (§2)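 Rat forebrain homogenates; displacement of [3H]kainic acid (kainate), [3H]AMPA (AMPA) or [3H]CGP39653 (NMDA) binding, tested up to 100 000 nM. Where an IC50 below 100 µM could be determined, runs were in triplicate. Values are given as mean IC50 ± standard error.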

[6] = molecular target: Metabotropic glutamate receptor 1 (Homo sapiens, UniProt Q13255); assay: […] in RGT cells expressing recombinant human mGluR1a; format: functional, cell-based; summary of the method: as §1
[7] = Ability to displace [3H]CGP-39653 binding to N-methyl-D-aspartate glutamate receptor from rat forebrain; summary of the method: as §2
[8] = molecular target: Glutamate receptor ionotropic, kainate; assay: Ability to displace [3H]-KA binding to Ionotropic glutamate receptor kainate from rat forebrain; summary of the method: as §2
[9] = molecular target: Metabotropic glutamate receptor 6 (Homo sapiens, UniProt O15303); assay: Inhibition of forskolin stimulated cAMP production in RGT cells expressing recombinant human mGluR6; format: functional, cell-based; summary of the method: as §1
[10] = molecular target: T2, Metabotropic glutamate receptor 2; assay: Inhibition of forskolin stimulated cAMP production in RGT cells expressing recombinant human Metabotropic glutamate receptor 2; format: functional, cell-based
[11] = molecular target: Metabotropic glutamate receptor 7 (Homo sapiens, UniProt Q14831); assay: Inhibition of forskolin stimulated cAMP production in RGT cells expressing recombinant human mGluR7; format: functional, cell-based; summary of the method: as §1
[12] = molecular target: Metabotropic glutamate receptor 8 (Homo sapiens, UniProt O00222); assay: Inhibition of forskolin stimulated cAMP production in RGT cells expressing recombinant human mGluR8; format: functional, cell-based; summary of the method: as §1
[13] = molecular target: Metabotropic glutamate receptor 5 (Homo sapiens, UniProt P41594); assay: […] in RGT cells expressing recombinant human mGluR5a; format: functional, cell-based; summary of the method: as §1
[14] = molecular target: T1, Metabotropic glutamate receptor 3; assay: Inhibition of forskolin stimulated cAMP production in RGT cells expressing recombinant human Metabotropic glutamate receptor 3; format: functional, cell-based
[15] = molecular target: T3, Glutamate receptor ionotropic, AMPA; assay: Ability to displace [3H]AMPA binding to Ionotropic glutamate receptor AMPA from rat forebrain; summary of the method: as §2
Mus musculus [16] = assay: Effect on limbic seizures induced by ACPD in NIH Swiss mice 4 hr after systemic administration; format: functional; details: Limbic system
Summary of the method: (§3)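 Male NIH Swiss mice received test agent ip 1, 2 or 4 h before unilateral intracerebral injection of (1S,3R)-ACPD (400 nmol). Controls received H2O ip before ic H2O or ACPD. Mice were watched after ACPD for limbic seizures (clonic forelimb contractions, rearing to a praying stance, loss of balance, falling). Scored as number seizing/number treated (n=10); ED50 calculated.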

Mus musculus [17] = assay: Effect on limbic seizures induced by ACPD in NIH Swiss mice 2 hr after systemic administration; format: functional; details: Limbic system; summary of the method: as §3
Mus musculus [18] = assay: Effect on limbic seizures induced by ACPD in NIH Swiss mice at 100 mg/kg dose 1 hr after systemic administration; format: functional, Limbic system; summary of the method: as §3
Mus musculus [19] = assay: Effect on limbic seizures induced by ACPD in NIH Swiss mice 1 hr after systemic administration; format: functional; details: Limbic system; summary of the method: as §3
Mus musculus [20] = assay: Effect on limbic seizures induced by ACPD in NIH Swiss mice at 30 mg/kg dose 1 hr after systemic administration; format: functional, Limbic system; summary of the method: as §3

Chain of Metabotropic glutamate receptor 8 (O00222 whole entry): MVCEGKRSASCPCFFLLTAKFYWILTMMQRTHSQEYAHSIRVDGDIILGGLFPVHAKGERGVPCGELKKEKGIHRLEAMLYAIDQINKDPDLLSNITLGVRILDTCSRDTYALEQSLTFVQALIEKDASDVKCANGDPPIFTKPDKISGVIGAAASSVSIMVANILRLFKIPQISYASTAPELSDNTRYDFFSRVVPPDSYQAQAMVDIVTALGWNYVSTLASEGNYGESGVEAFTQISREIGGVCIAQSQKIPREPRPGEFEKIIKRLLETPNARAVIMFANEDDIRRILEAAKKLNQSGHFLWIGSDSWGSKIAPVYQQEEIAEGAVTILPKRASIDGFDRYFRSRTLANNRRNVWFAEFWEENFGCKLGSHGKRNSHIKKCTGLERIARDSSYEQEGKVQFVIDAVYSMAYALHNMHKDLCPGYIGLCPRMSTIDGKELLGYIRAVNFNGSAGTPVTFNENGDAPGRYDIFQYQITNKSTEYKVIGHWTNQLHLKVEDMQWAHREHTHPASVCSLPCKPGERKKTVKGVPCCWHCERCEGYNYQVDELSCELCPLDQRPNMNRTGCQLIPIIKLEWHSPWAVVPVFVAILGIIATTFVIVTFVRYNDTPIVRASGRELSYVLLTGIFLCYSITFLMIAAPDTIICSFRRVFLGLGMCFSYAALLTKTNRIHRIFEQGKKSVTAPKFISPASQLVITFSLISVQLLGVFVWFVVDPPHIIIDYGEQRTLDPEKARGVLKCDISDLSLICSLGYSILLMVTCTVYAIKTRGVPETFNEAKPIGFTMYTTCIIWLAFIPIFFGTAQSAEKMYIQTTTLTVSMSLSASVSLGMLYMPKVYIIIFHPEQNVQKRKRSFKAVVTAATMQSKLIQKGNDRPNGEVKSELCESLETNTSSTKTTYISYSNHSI
T2 sequence (Q14416 whole entry): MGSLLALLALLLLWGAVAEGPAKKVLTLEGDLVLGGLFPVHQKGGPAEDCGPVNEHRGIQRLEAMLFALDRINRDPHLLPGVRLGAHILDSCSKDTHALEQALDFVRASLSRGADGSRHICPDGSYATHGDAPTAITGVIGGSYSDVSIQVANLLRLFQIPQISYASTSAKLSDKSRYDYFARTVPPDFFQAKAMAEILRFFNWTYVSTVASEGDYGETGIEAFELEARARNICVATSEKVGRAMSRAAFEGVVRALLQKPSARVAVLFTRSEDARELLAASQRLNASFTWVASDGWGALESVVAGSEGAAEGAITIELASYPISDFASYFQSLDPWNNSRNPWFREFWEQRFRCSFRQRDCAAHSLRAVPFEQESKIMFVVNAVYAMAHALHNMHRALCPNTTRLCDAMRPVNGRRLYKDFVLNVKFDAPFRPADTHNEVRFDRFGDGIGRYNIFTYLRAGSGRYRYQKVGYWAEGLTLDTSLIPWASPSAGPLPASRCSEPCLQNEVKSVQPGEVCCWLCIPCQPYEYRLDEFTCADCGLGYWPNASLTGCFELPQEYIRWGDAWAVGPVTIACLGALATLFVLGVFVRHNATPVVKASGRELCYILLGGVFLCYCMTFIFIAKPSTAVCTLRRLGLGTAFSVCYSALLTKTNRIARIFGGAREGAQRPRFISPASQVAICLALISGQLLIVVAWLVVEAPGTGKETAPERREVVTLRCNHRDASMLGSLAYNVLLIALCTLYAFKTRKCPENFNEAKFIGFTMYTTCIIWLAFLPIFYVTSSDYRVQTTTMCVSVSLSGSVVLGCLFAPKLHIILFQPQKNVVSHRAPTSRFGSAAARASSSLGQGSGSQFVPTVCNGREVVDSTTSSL
Chain of Metabotropic glutamate receptor 1 (Q13255 whole entry): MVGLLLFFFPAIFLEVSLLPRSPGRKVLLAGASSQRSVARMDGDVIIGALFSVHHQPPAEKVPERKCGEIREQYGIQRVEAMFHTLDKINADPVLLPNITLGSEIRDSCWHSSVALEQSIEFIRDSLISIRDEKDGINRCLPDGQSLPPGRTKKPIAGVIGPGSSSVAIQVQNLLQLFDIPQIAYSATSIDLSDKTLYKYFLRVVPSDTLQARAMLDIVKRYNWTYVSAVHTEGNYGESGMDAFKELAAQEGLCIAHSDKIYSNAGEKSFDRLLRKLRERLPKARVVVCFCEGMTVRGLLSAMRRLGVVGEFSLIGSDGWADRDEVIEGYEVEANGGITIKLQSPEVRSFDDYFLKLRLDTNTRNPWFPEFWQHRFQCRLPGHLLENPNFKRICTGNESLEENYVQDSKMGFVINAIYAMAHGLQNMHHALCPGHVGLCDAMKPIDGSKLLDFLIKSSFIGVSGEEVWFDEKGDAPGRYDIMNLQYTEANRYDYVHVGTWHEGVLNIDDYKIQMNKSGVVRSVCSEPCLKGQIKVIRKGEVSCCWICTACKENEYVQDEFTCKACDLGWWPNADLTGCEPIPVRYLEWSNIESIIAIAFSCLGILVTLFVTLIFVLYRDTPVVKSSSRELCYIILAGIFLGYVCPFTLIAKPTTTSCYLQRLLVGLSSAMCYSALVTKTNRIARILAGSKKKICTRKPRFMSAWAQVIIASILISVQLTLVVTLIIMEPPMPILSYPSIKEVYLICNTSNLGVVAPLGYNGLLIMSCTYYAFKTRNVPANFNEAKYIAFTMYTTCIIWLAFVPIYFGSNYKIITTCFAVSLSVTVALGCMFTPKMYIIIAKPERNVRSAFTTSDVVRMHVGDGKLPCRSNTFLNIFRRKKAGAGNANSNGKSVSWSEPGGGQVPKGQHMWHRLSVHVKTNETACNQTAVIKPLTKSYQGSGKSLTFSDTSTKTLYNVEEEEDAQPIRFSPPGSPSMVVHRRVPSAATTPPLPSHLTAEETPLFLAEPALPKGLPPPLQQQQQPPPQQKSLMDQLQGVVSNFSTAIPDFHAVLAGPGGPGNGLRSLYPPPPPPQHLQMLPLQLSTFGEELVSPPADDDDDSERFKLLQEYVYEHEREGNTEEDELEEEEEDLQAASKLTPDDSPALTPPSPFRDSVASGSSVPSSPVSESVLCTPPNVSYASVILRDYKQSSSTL
Chain of Metabotropic glutamate receptor 4 (Q14833 whole entry): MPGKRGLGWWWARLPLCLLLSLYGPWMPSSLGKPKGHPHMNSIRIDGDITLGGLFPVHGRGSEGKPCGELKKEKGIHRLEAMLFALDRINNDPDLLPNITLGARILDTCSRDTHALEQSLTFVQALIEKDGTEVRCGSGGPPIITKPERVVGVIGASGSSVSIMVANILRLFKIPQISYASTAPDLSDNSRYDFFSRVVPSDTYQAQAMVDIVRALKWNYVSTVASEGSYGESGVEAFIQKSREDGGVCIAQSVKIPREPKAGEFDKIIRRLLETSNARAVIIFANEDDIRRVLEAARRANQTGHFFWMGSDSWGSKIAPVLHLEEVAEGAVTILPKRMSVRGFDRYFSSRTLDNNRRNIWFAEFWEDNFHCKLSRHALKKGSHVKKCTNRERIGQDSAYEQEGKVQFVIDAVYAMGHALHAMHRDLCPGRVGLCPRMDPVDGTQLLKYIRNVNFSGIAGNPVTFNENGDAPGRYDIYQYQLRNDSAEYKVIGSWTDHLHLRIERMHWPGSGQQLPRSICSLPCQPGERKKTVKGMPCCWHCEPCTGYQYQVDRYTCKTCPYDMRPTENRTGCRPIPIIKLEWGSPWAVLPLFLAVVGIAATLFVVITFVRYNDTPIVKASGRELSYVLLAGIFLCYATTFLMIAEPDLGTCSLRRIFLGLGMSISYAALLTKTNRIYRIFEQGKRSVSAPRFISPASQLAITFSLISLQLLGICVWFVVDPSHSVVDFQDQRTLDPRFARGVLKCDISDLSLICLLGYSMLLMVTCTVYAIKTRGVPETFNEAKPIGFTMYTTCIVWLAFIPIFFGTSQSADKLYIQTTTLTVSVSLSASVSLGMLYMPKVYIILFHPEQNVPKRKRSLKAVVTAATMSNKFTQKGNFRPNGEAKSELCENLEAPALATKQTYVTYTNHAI
Chain of Metabotropic glutamate receptor 6 (O15303 whole entry): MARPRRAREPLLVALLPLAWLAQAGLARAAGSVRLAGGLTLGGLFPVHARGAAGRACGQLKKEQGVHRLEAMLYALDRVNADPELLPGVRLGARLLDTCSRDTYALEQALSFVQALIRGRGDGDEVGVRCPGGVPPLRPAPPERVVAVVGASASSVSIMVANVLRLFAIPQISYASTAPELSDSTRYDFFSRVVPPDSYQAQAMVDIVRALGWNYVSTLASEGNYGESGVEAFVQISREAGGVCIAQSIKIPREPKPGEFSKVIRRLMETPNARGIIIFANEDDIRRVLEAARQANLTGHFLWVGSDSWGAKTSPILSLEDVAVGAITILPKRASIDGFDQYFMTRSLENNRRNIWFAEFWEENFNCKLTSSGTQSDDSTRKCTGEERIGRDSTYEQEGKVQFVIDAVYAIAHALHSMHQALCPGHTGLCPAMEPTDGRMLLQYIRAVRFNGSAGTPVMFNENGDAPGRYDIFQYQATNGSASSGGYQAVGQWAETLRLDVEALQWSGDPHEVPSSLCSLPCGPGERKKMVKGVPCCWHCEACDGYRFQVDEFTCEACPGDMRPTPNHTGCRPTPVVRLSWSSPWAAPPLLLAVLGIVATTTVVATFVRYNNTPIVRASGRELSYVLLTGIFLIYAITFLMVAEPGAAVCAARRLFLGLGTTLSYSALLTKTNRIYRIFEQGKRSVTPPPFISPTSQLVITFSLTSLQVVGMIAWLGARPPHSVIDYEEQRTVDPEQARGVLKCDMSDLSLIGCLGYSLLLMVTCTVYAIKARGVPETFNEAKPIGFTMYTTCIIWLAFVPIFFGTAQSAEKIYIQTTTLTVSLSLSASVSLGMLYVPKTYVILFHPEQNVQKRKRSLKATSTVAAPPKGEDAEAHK

Row | SMILES | pKi [1] | pKi [2] | pIC50 [3] | pEC50 [4] | pIC50 [5] | pEC50 [6] | pIC50 [7] | pIC50 [8] | pEC50 [9] | pEC50 [10] | pEC50 [11] | pEC50 [12] | pEC50 [13] | pEC50 [14] | pIC50 [15] | ED50 (Mus musculus [16]) [mg/kg] | ED50 (Mus musculus [17]) [mg/kg] | No. of mice effected/No. of treated (Mus musculus [18]) | ED50 (Mus musculus [19]) [mg/kg] | No. of mice effected/No. of treated (Mus musculus [20])
1 | N[C@@]1(C(=O)O)CS[C@H]2[C@H](C(=O)O)[C@H]21 (stereo in doubt; (+)-10) [LY-389795] | 6.77 | 6.09 | 6.10 |  |  |  |  |  |  |  |  |  |  |  |  |  |  |  |  | 
2 | N[C@@]1(C(=O)O)CC[C@H]2[C@H](C(=O)O)[C@H]21 [EGLUMETAD] | 7.03 | 7.13 | 6.60 | < 4.00 | < 4.00 | < 4.00 | < 4.00 | < 4.00 | 5.52 | 7.95 | < 4.00 | 4.94 | < 4.00 | 7.42 |  |  |  |  |  | 
3 | N[C@@]1(C(=O)O)CO[C@H]2[C@H](C(=O)O)[C@H]21 (stereo in doubt; (+)-9) [LY-379268] | 5.98 | 5.70 | 5.30 |  |  |  |  |  |  |  |  |  |  |  |  |  |  |  |  | 
4 | N[C@@]1(C(=O)O)CS[C@H]2[C@H](C(=O)O)[C@H]21 (racemic) [LY-389795] | 8.03 | 7.17 | 7.58 |  |  |  | < 4.00 | < 4.00 |  |  |  |  |  |  | < 4.00 |  |  |  |  | 
5 | N[C@@]1(C(=O)O)CO[C@H]2[C@H](C(=O)O)[C@H]21 (stereo in doubt; (-)-9) [LY-379268] | 8.24 | 7.85 | 7.82 | 4.68 |  | < 4.00 | < 4.00 | < 4.00 | 6.40 | 8.57 | < 4.00 | 5.77 | < 4.00 | 8.34 | < 4.00 | 26 | 6 | 10 | 19 | 10
6 | N[C@@]1(C(=O)O)CO[C@H]2[C@H](C(=O)O)[C@H]21 (racemic) [LY-379268] | 7.84 | 7.44 | 7.54 |  |  |  |  |  |  |  |  |  |  |  |  |  |  |  |  | 
7 | N[C@@]1(C(=O)O)CS[C@H]2[C@H](C(=O)O)[C@H]21 (stereo in doubt; (-)-10) [LY-389795] | 8.33 | 7.39 | 8.08 | < 4.00 |  | < 4.00 |  |  | 5.61 | 8.41 | < 4.00 | 5.13 | < 4.00 | 8.12 |  | 14 | 15 | 10 | 14 | 10

From ChEMBL document CHEMBL1132607, “Synthesis, pharmacological characterization, and molecular modeling of heterobicyclic amino acids related to (+)-2-aminobicyclo[3.1.0] hexane-2,6-dicarboxylic acid (LY354740): identification of two new potent, selective, and systemically active agonists for group II metabotropic glutamate receptors” (J Med Chem, 1999)
